Key:
H9c2 [1] = assay: Cytoprotective activity against OGD-induced ischemic cell death in rat H9c2 cells assessed as cell death at 10 uM for 30 mins by DAPI analysis; format: functional
Outline: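 H9c2 rat heart cells grown in DMEM with 10% FBS and penicillin/streptomycin at 37 °C in 5% CO2. Compound added 30 min before and during oxygen-glucose deprivation. Cells fixed with 0.5% Triton X-100 in PBS for 15 min, then DAPI-stained. Nuclei counted by fluorescence microscopy in three random fields of at least 300 cells to give % dead cells. Mean ± SEM.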

H9c2 [2] = assay: Cytoprotective activity against OGD-induced ischemic cell death in rat H9c2 cells assessed as cell death at 10 uM for 30 mins by LDH release assay; format: functional
Outline: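 H9c2 rat heart cells grown in DMEM with 10% FBS and penicillin/streptomycin at 37 °C in 5% CO2. Pretreated with compound for 30 min, then kept on compound during oxygen-glucose deprivation. Cell death read as LDH released, expressed as a percentage of LDH released by full lysis with 0.1% Triton X-100. Mean ± SEM; Student's t-test.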

[3] = Cytoprotective activity against OGD-induced ischemic cell death in Sprague-Dawley rat primary cardiac myocytes assessed as inhibition of cell death treated for 6 hrs by counting DAPI-stained nuclei; conditions: Cardiac muscle cell

COC(=O)c1oc2ccccc2c1NC(=O)CSc1ccc(N)cc1
Activity (H9c2 [1]): 16.54% | Activity (H9c2 [2]): 40.15%

COC(=O)c1oc2ccccc2c1NC(=O)CSc1ccccc1
Activity (H9c2 [1]): 15.97% | Activity (H9c2 [2]): 40.93%

COC(=O)c1oc2ccccc2c1NC(=O)CCc1ccccc1
Activity (H9c2 [1]): 15.94% | Activity (H9c2 [2]): 38.72%

COC(=O)c1sc2ccccc2c1NC(=O)CSc1ccc(Br)cc1
Activity (H9c2 [1]): 13.92% | Activity (H9c2 [2]): 41.31%

COC(=O)c1oc2ccccc2c1NC(=O)CSc1ccc(C)cc1
Activity (H9c2 [1]): 21.57% | Activity (H9c2 [2]): 56.39%

COC(=O)c1oc2ccccc2c1NC(=O)CCSc1ccccn1
Activity (H9c2 [1]): 11.55% | Activity (H9c2 [2]): 36.07% | EC50 [3]: 929 nM

COC(=O)c1oc2ccccc2c1NC(=O)CSc1ccc(OC)cc1
Activity (H9c2 [1]): 9.73% | Activity (H9c2 [2]): 40.34% | EC50 [3]: 752 nM

COC(=O)c1oc2ccccc2c1NC(=O)CSc1ccc([N+](=O)[O-])cc1
Activity (H9c2 [1]): 6.18% | Activity (H9c2 [2]): 30.21% | EC50 [3]: 532 nM

COC(=O)c1oc2cccc(Cl)c2c1NC(=O)CSc1ccc(Br)cc1
Activity (H9c2 [1]): 8.94% | Activity (H9c2 [2]): 35.48% | EC50 [3]: 630 nM

COC(OC)[C@@]1(C)Oc2ccc(N)cc2[C@@H](N/C(=N/Cc2ccccc2)NC#N)[C@@H]1O
Activity (H9c2 [1]): 15.54% | Activity (H9c2 [2]): 43.33% | EC50 [3]: 1110 nM

COC(=O)c1oc2ccccc2c1NC(=O)CSc1ccccc1Br
Activity (H9c2 [1]): 13.63% | Activity (H9c2 [2]): 41.01%

COC(=O)c1oc2ccccc2c1NC(=O)CNc1ccc(Br)cc1
Activity (H9c2 [1]): 22.37% | Activity (H9c2 [2]): 60.32%

COC(=O)c1oc2ccccc2c1NC(=O)CSc1ccc(Br)cc1
Activity (H9c2 [1]): 10.59% | Activity (H9c2 [2]): 32.39% | EC50 [3]: 778 nM

COC(=O)c1oc2ccccc2c1NC(=O)CSc1cccc(Br)c1
Activity (H9c2 [1]): 16.85% | Activity (H9c2 [2]): 39.51%

COC(=O)c1oc2ccccc2c1NC(=O)COc1ccc(Br)cc1
Activity (H9c2 [1]): 13.17% | Activity (H9c2 [2]): 36.17% | EC50 [3]: 1180 nM

COC(=O)c1oc2cccc(Cl)c2c1NC(=O)CCSc1ccccn1
Activity (H9c2 [1]): 7.02% | Activity (H9c2 [2]): 29.46% | EC50 [3]: 557 nM

COC(=O)c1oc2ccccc2c1NC(=O)CNc1ccccc1
Activity (H9c2 [1]): 21.04% | Activity (H9c2 [2]): 62.76%

Source: ChEMBL document CHEMBL1268997, “Synthesis and biological evaluation of 3-substituted-benzofuran-2-carboxylic esters as a novel class of ischemic cell death inhibitors” (Bioorg Med Chem Lett, 2010)
